An excerpt weighted towards active compounds, which were near 1.5% of everything screened.
MDM2 E3 inh: MDM2-luciferase reporter signal enhancers, primary screen, MDM2 E3 ligase inhibitor project, cell-based, luminescence, 1536-well; cell-based MDM2 ubiquitination luciferase reporter, 2 h; 0 = plate control, 100 = twice control, blank-subtracted; E3 ubiquitin-protein ligase Mdm2 (Homo sapiens), Q00987; signal enhancement, % at 5 µM; actives 0.11% (n = 210,000); AID 1230, 2008;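 active = signal enhancement of 30% or more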;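 note: luminescence tracks abundance of the self-degrading MDM2-luciferase fusion protein; higher signal means inhibition of MDM2 E3 ligase activity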
Target sequence (Q00987 whole entry, looked up, the tested form may be a part): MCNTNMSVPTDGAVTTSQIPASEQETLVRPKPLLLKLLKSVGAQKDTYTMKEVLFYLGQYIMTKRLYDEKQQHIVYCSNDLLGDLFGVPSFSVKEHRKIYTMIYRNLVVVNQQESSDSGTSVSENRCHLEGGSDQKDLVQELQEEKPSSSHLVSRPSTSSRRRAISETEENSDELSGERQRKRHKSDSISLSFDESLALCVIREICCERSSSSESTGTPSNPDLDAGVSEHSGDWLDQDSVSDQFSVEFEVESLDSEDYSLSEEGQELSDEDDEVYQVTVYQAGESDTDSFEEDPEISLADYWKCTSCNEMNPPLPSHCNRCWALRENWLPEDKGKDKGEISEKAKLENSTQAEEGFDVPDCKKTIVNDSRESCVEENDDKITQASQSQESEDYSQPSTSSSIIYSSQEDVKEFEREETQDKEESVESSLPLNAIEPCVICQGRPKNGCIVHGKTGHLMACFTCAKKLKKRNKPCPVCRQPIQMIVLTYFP
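system = mammalian cells stably expressing self-ubiquitinating, self-degrading MDM2 E3–luciferase fusion | quantity = 2000 cells per well seeded | incubation = 4 h cell settling then 2 h compound exposure, 37 °C | signal = SteadyLite luminescence, 15 min reagent step | benchmarks = plate control and blank wells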
Pf gamet viab: late stage P. falciparum gametocyte viability inhibitors, primary screen, ATP luminescence, HTS. P. falciparum stage V gametocytes, 24 h. inhibition, % at 10.9 µM. actives 0.065% (n = 150,000);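 active = inhibition above the mean plus 3 SD of compounds within the control limits, set per campaign, cut at about 38% in these data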;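 note: 0% = DMSO wells and 100% = medium only without gametocytes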
Wee1 degr inh: Wee1 degradation inhibitors, primary screen, cell-based, HeLa, Wee1K328M-luciferase, luminescence; actives 1.2% (n = 220,000); Wee1-like protein kinase (Homo sapiens), P30291; HeLa Luc-Wee1K328M stability; 100% = proteasome inhibitor MG132 effect; reporter increase, % at 5 µM;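 active = activation above the mean of all tested compounds plus 3 SD, set per screening run, cut at about 8.8% in these data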;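 note: cells exposed to compound for 20 h before luminescence read; 0% = DMSO alone and 100% = MG132 at 30 µM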
m-calpain inh: inhibitors of pig calpain II, primary screen, biochemical, fluorogenic peptide substrate, 1536-well; purified calpain II, 30 min; inhibition, % at 16 µM; actives 0.37% (n = 220,000); AID 1236, 2008;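 active = inhibition above about 50%, limit read from the data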
Hsp70 activator: Hsp70 transcriptional activators, primary screen, cell-based, HeLa, Hsp70 promoter luciferase, luminescence, 10 µM; HeLa Hsp70 promoter luciferase reporter; scaled: vehicle 0, proteasome-inhibitor control 100%; AID 1203, 2008; actives 0.04% (n = 200,000); activation, % at 10 µM;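 active = activation above the mean across all tested compounds plus 3 SD, cutoff set per campaign, cut at about 5.5% in these data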;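 note: 100% = MG132 at 30 µM as the positive control and 0% = DMSO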
Hsp70 act dose: Hsp70 transcriptional activators, dose response, cell-based, HeLa, Hsp70 promoter luciferase, luminescence, triplicate; shares compounds with Hsp70 activator; HeLa hsp70.1pr-luc reporter; calls only at 99 µM; actives 10% (n = 70); AID 1252, 2008;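 active = over 50% activation at some tested dose; inactive = under 50% activation at every tested dose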
Wee1 stab conf: Wee1 degradation inhibitors, confirmation, cell-based, HeLa, Wee1K328M-luciferase, luminescence, triplicate. shares compounds with Wee1 degr inh. HeLa Luc-Wee1K328M degradation; vehicle 0%, proteasome-blocked wells 100%. activation, % at 5 µM. actives 4% (n = 1,100); in the data active = activation above about 8.9%
Starred values were filed as active, the others as inactive; i = inactive; · = no result shown; + = active, no number.

SMILES | MDM2 E3 inh | Pf gamet viab | Wee1 degr inh | m-calpain inh | Hsp70 activator | Wee1 stab conf | others
Cc1[nH]c2ccccc2c1C(=O)CSC(=S)N1CCN(C)CC1 | -4 | 8 | 2 | 3 | · | ·
O=C(c1cc([N+](=O)[O-])ccc1N1CCCCC1)N1CCCC1 | -13 | 5 | -2 | 19 | 0 | ·
CC/C(=N\NC(=O)CSc1ncccn1)c1ccc2c(c1)OCCO2 | 2 | 15 | 0 | -2 | 0 | ·
COc1ccc(S(=O)(=O)N2CN3CCN(C3)C2)cc1 | · | 1 | · | · | · | ·
O=C(c1ccccc1Cl)N1CCSCC1 | 14 | 0 | 20* | 4 | · | -2
COc1cccc2c1oc1c(SCc3nc4ccccc4[nH]3)nc(C)nc12 | · | 19 | · | · | · | ·
O=C(NCc1ccncc1)C(=O)N/N=C/c1ccccn1 | -4 | -15 | -4 | -19 | 0 | ·
CCOc1ccc(-c2cc(C(=O)OC)nc3c2c(=O)n(C)c(=O)n3C)cc1 | -2 | -48 | -1 | -333 | · | ·
O=C(N(c1ccccc1)c1ccccc1)N(c1ccccc1)c1ccccc1 | -8 | -13 | 0 | 16 | · | ·
CON(C)C(=O)CC(CNC(=O)OC(C)(C)C)c1ccc(Cl)cc1 (stereo not given) | · | 10 | · | · | · | ·
Cc1ccnc(N/N=C/c2ccccc2)n1 | -20 | 0 | 17* | -22 | 0 | 3
CCCCS(=O)(=O)/C=C\C=C/S(=O)(=O)CCCC | 31* | · | 19* | -46 | 56* | 12* | Hsp70 act dose=i
O=C(NCCN1CCOCC1)C1CCC(=O)N1Cc1ccc(F)cc1 (stereo not given) | -6 | · | 11* | -4 | 0 | 5
CC(C)OP(=O)(OC(C)C)C(Nc1ccccc1)c1ccc2c(c1)OCO2 (stereo not given) | -16 | 21 | 0 | 21 | 0 | ·
c1ccc2nc(-c3ccc4c(c3)OCO4)ccc2c1 | -32 | · | 10* | -103 | 0 | 3
O=C1C=C(c2ccoc2)N2CCC[C@H]2C1 | · | 14 | · | · | · | ·
Cc1ccc(C(C)C)c(OCc2nn(CC(=O)c3ccc(OC(F)F)cc3)c3[n+]2CCCCC3)c1 | -24 | · | 18* | 43 | 0 | -2
CC(C)(C)c1ccc(C2(C)NC(=O)N(CC(=O)Nc3ccc4c(c3)OCO4)C2=O)cc1 (stereo not given) | -13 | · | 14* | -39 | 0 | 3
O=C(NCc1cccc(C(F)(F)F)c1)C1CC2Cn3c(nc4ccccc43)C2N1Cc1ccccc1 (stereo not given) | · | 8 | · | · | · | ·
CCOC(=O)C1CCN(c2ccc([N+](=O)[O-])cc2)CC1 | -13 | 2 | -5 | 29 | 5.7* | · | Hsp70 act dose=i
CCOC(=O)c1cnc(SCC#N)nc1N | · | -14 | 13* | -29 | · | -2
CCOC(=O)c1c(CSc2ccccc2)n(C)c2cc(Br)c(OCC(O)CNC(CO)(CO)CO)cc12 (stereo not given) | -19 | 5 | 11* | -55 | 0 | 3
CCCCOc1ccc(-c2[nH]ncc2C=O)cc1 | -6 | · | 15* | -3 | 0 | 5
CN1/C(=C\C(=O)c2cccnc2)Sc2ccccc21 | -8 | -4 | 13* | 22 | 0 | 5
CCC(=O)N1CCN(c2ccc(NC(=O)c3ccc([N+](=O)[O-])o3)cc2Cl)CC1 | 8 | 1 | 1 | 17 | 43* | · | Hsp70 act dose=i
SMILES | MDM2 E3 inh | Pf gamet viab | Wee1 degr inh | m-calpain inh | Hsp70 activator | Wee1 stab conf | others
COc1cccc(/C=N/Nc2ccc(S(=O)(=O)O)cc2)c1O | -7 | 1 | 18* | 5 | 0 | 5
CCOC(=O)C(C)(C)Oc1cccc2c1S(=O)(=O)c1ccccc1-2 | · | -6 | · | · | · | ·
COc1cc(OC)cc(C(=O)NCCCCc2ccccc2)c1 | · | -14 | · | · | · | ·
COc1ccccc1NC(=O)C1CC(C)OC1=O (stereo not given) | · | 22 | · | · | · | ·
COc1ccc(OC)c(S(=O)(=O)N2CCC(C(=O)Nc3cccc(C)c3)CC2)c1 | -7 | -9 | 11* | -15 | 0 | 2
N/C(=N\OC(=O)c1ccc(=O)n(Cc2ccc(Cl)cc2)c1)c1ccccn1 | -3 | -5 | 11* | -1 | 0 | 0
Cc1cccc(NC(=O)c2c(F)c(F)c(F)c(F)c2F)c1 | -16 | · | 0 | 19 | 0 | ·
CCOCCCn1c(SCC(=O)Nc2ccc(OC)cc2)nc2ccccc2c1=O | · | -2 | · | · | · | ·
COc1cc(OC)cc(-c2c(C#Cc3ccsc3)c3cc(-c4cccc5[nH]cc(C=O)c45)ccc3n2C)c1 | · | -13 | · | · | · | ·
COc1ccc(CN(Cc2cccn2C)S(=O)(=O)c2ccc(F)cc2)cc1 | 1 | 9 | 11* | 19 | · | -1
Cc1nn(C)c(C)c1NC(=O)c1ccc(S(=O)(=O)N(C)C)cc1 | -12 | · | 4 | 9 | 6.6* | · | Hsp70 act dose=i
COCC(COS(N)(=O)=O)C(C)C (stereo not given) | · | -16 | · | · | · | ·
O=C(Nc1nnc(-c2ccncc2)o1)c1ccccc1 | -1 | 14 | 22* | 6 | 0 | 2
CCc1cccc2c(C(=S)N3CCCC3)c[nH]c12 | -3 | -7 | 14* | 4 | 0 | 1
C=CCSc1nccc(-c2nn(-c3ccc(C)cc3)ccc2=O)n1 | -8 | -60 | 3 | -141 | 17* | · | Hsp70 act dose=i
O=C1C=C(NCc2ccc(Cl)cc2)CC(c2ccco2)C1 (stereo not given) | -1 | · | 0 | 8 | 0 | ·
CCCCn1c(=O)[nH]c(=O)c2c1nc(-c1ccc(C#N)cc1)n2C1CCCC1 | 2 | -11 | -2 | i | 0 | ·
O=C1OCC2=C1C(c1ccccc1)CC(=O)N2c1ccc(F)cc1 (stereo not given) | -21 | -9 | 4 | -17 | 0 | ·
COC(=O)c1ccc2c(c1)C(C)(C)C(/C=C/c1ccccc1O)=[N+]2C | -47 | · | 5 | i | 8.4* | · | Hsp70 act dose=+
CC1CCN(CC(O)COc2cccc(F)c2)CC1 (stereo not given) | -5 | · | 14* | -41 | 0 | 1
NNC(=O)c1ccc(COc2ccc3ccccc3c2)cc1 | · | 10 | 15* | -40 | · | 3
CCOC(=O)CNC(=S)N(CCCN1CCCCCC1)Cc1cccs1 | 4 | -12 | 0 | -12 | 0 | ·
COc1ccc(CNc2nc(SCc3cc(=O)n4cc(Cl)ccc4n3)nc3ccccc23)cc1 | -12 | -30 | 2 | -104 | 0 | ·
CCN(CC)c1ccc(C(=O)Nc2cccc(F)c2)cc1 | -57 | · | 14* | -8 | 0 | 5
CCOc1ccc(OCc2cccc(C(=O)N/N=C/c3cccnc3)c2)cc1 | 10 | · | -2 | -10 | -1 | ·
CC(C)(C)c1ccc(OCc2ccc(C(=O)N3CCOCC3)o2)cc1 | 0 | · | 13* | -15 | 0 | 1
CC(/C=C/C=C/c1ccccc1)=N\NC(=O)c1cccnc1 | -16 | · | 0 | 21 | 0 | ·
O=C(Nc1ncn[nH]1)c1ccc(S(=O)(=O)N2CCOCC2)cc1 | -6 | -33 | 0 | 11 | 0 | ·
